# In PMC3586205 (European journal of pharmacology, 2012):
# pKi: −log10 of the molar value. “Also recorded” adds a separate entry of the source. Like-named read-outs stand apart in the source and are kept apart here.
# Columns and labels:
# [1] = test system: cannabinoid agonist-like effects in mice; conditions: cited from earlier work; for % of maximal cannabinoid agonist-like activity in each of the four tests: ref Wiley et al. (2012); for profile in test battery: ref Wiley et al. (2011)
# [2] = test system: spontaneous activity in mice; conditions: cited from earlier work; for SA ED50 (95% confidence limits): i.v.
# [3] = test system: tail flick latency in mice; conditions: cited from earlier work; for %MPE, maximum possible antinociceptive effect in tail flick (maximum effect): 10 mg/kg i.v.; for %MPE tail flick (maximum effect): 30 mg/kg i.v.; for %MPE tail flick ED50 (95% confidence limits): i.v.
# ring immobility in mice = conditions: cited from earlier work
# [4] = biological target: T1, human cannabinoid CB2 receptor (Homo sapiens, UniProt P34972); conditions: read-out: CB2 Ki (± SEM), displacement of [3H]CP55,940, cited from earlier work
# [5] = biological target: T2, human cannabinoid CB1 receptor (Homo sapiens, UniProt P21554); conditions: cited from earlier work
# food intake in mice [6] = assay: Feeding behavior: 1-h food intake after 24-h food deprivation; format: in vivo; conditions: for decrease in feeding compared to vehicle: 60 min pre-session, significant
# [7] = biological target: T2, human cannabinoid CB1 receptor; assay: Cannabinoid CB1 receptor radioligand binding, displacement of [3H]CP55,940
# [8] = biological target: T1, human cannabinoid CB2 receptor; assay: Cannabinoid CB2 receptor radioligand binding, displacement of [3H]CP55,940
# Outline: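 CHO cells stably expressing human CB2 receptor; membranes made in 50 mM Tris-HCl, 3 mM MgCl2, 1 mM EGTA, pH 7.4. Membrane (10 μg protein) incubated with 1 nM [3H]CP55,940 and varying test compound in 50 mM Tris-HCl pH 7.4, 3 mM MgCl2, 0.2 mM EGTA, 0.5% BSA, 60 min at 30 °C. Non-specific binding was taken with 1 μM unlabeled CP55,940. Bound and free were separated by GF/B filtration with cold Tris-BSA washes, then counted by liquid scintillation.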
# [9] = test system: spontaneous activity in mice; assay: Spontaneous; format: in vivo; conditions: 30 mg/kg i.v.
# Outline: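 Separate groups of mice per dose were injected i.v. with vehicle (ethanol:Emulphor-620:saline 1:1:18) or test compound. Five minutes later each was placed in an activity chamber for 10 min. Total photobeam interruptions were counted and expressed as % inhibition of the vehicle group. ED50s were derived by log-dose linear regression, taking 90% inhibition as maximal.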
# [10] = test system: tail flick latency in mice; assay: Tail flick antinociception, mouse test battery; format: in vivo; conditions: 30 mg/kg i.v.
# Outline: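 Baseline tail-flick latency was taken to radiant heat (bright light) before i.v. injection of vehicle (ethanol:Emulphor-620:saline 1:1:18) or test compound. Latency was re-measured 20 min post-injection with a 10 s cutoff. Result expressed as %MPE = [(test−control latency)/(10−control)] × 100, separate groups per dose.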
# [11] = test system: rectal temperature in mice; conditions: cited from earlier work; for RT (maximum effect): 30 mg/kg i.v.; for RT ED50 (95% confidence limits): i.v.
# food intake in mice [12] = conditions: ref Wiley et al., cited from earlier work; for dose (as low as) that suppressed eating: same food intake protocol, 2005
# [13] = 3 mg/kg i.v., ref Wiley et al. (2012)
# [14] = read-out: CB1 Ki (± SEM), displacement of [3H]CP55,940, ref Wiley et al. (2012)
# [15] = 10 mg/kg i.v., stim=stimulation, ref Wiley et al. (2012)
# [16] = 10 mg/kg i.v., ref Wiley et al. (2012)
# [17] = 30 mg/kg i.v., ref Wiley et al. (2001)
# [18] = read-out: CB1 Ki (± SEM), displacement of [3H]CP55,940, ref Wiley et al. (2011)
# [19] = read-out: CB1 receptor binding affinity Ki, ref Wiley et al., 2005
# [20] = present study and H.A. Navarro, personal communication
# T2 sequence (P21554 whole entry): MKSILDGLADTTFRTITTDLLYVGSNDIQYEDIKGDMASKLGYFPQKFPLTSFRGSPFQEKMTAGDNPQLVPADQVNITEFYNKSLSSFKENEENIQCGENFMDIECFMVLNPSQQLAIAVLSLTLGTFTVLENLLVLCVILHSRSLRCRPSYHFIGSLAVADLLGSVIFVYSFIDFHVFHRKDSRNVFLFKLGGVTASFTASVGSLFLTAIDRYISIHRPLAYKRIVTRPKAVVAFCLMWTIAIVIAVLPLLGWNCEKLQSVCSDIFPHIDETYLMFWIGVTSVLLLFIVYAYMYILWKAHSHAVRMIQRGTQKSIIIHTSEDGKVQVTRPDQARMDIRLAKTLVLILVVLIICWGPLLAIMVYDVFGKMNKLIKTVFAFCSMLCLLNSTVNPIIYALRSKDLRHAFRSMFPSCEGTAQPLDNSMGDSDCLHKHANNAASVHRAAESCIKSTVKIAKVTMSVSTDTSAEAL
# T1 sequence (P34972 whole entry): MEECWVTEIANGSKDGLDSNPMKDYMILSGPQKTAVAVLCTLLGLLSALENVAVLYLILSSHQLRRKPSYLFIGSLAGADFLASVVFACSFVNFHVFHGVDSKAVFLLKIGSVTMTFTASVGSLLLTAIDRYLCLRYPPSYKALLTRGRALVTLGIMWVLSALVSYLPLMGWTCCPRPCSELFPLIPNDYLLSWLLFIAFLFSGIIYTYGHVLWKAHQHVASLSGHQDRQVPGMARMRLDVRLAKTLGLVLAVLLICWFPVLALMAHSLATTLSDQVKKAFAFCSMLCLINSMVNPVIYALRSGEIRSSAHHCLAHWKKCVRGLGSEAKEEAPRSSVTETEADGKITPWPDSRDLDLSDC
compound,measurement,setting,value
3-bromopropyl carboxamide analog [Compound O-2154],% of maximal cannabinoid agonist-like activity in each of the four tests,[1]; 3 mg/kg,at least 50%
same,"SA, % inhibition of activity of vehicle control group (single dose)",[2]; [13],70% (3)
same,%MPE in tail flick (single dose),[3]; [13],50% (3)
same,"RI, % time immobile (single dose)",ring immobility in mice; [13],35% (3)
same,pKi,[4]; ref Wiley et al. (2012),6.14
same,pKi,[5]; [14],7.42
same,decrease in feeding compared to vehicle,food intake in mice [6]; 56 mg/kg i.p.,60%
3-cyanopropyl carboxamide analog [Compound O-2155],% of maximal cannabinoid agonist-like activity in each of the four tests,[1]; 10 mg/kg,at least 50%
same,"SA, % inhibition of activity of vehicle control group (maximum effect)",[2]; [15],86% (10)
same,"%MPE, maximum possible antinociceptive effect in tail flick (maximum effect)",[3]; ref Wiley et al. (2012),89% (10)
same,"RI, % time immobile on elevated ring (maximum effect)",ring immobility in mice; [16],47% (10)
same,pKi,[4]; ref Wiley et al. (2012),5.73
same,pKi,[5]; [14],6.65
same,decrease in feeding compared to vehicle,food intake in mice [6]; 30 mg/kg i.p.,55%
"Cc1c(C(=O)NCC2CCC(CNS(C)(=O)=O)CC2)nn(-c2ccc(Cl)cc2Cl)c1-c1ccc(Cl)cc1 (centres unmarked) [13226–70, 5-(4-chlorophenyl)-1-(2,4-dichlorophenyl)–N-{[4-(methanesulfonamido-methyl)cyclohexyl]methyl}-4-methyl-1H-pyrazole-3-carboxamide]",effect on food intake,food intake in mice [6]; doses up to 30 mg/kg i.p.,failed to alter food intake
"O=C(NN1CCCCC1)c1nn(-c2ccc(Cl)cc2Cl)c2cc(Br)ccc12 [Compound O-1654, 6-bromo-1-(2,4-dichlorophenyl)–N-(piperidin-1-yl)-1H-indazole-3-carboxamide]",pKi,[7],6.06
same,pKi,[8],5.93
same,effect on food intake,food intake in mice [6]; doses up to 100 mg/kg i.p.,did not affect food intake
"CC1=CC[C@@H]2[C@@H](C1)c1c(O)cc(C(C)(C)CCCCCC(=O)NCCc3ccc(S(N)(=O)=O)cc3)cc1OC2(C)C [Compound O-1689, 7-[(6aR,10aR)-1-hydroxy-6,6,9-trimethyl-6a,7,10,10a-tetrahydro-6H-benzo[c]chromen-3-yl]-7-methyl-N-(4-sulfamoylphenethyl]octanamide]",pKi,[7],7.42
same,"SA, % inhibition of activity of vehicle control group (maximum effect)",[9],46% (30)
same,effect on food intake,"food intake in mice [6]; i.p., doses not stated in text (Fig. 2)",failed to affect food intake
same,%MPE tail flick (maximum effect),[10],inactive (30)
"CCCCC(C)c1ccc(-c2c(C)c(C(=O)NN3CCCCC3)nn2-c2ccc(Cl)cc2Cl)cc1 (centres unmarked) [Compound O-1690, 1-(2,4-dichlorophenyl)-5-[4-(hexan-2-yl)phenyl]-4-methyl-N-(piperidin-1-yl)-1H-pyrazole-3-carboxamide]",activity in test battery when tested alone,"[1]; ref Wiley et al., 2001",inactive
same,SA (maximum effect),[2]; [17],inactive (30)
same,%MPE tail flick (maximum effect),[3]; ref Wiley et al. (2001),inactive (30)
same,RI (maximum effect),ring immobility in mice; [17],inactive (30)
same,pKi,"[5]; read-out: CB1 Ki (± SEM), displacement of [3H]CP55,940, ref Wiley et al. (2001)",8.59
same,RT (maximum effect),[11]; ref Wiley et al. (2001),inactive (30)
same,effect on food intake,food intake in mice [6]; doses up to 30 mg/kg i.p.,did not alter food intake
CC1=CC[C@@H]2[C@@H](C1)c1ccc(CC#CCCCC(=O)NCCc3ccc(S(N)(=O)=O)cc3)cc1OC2(C)C [Compound O-1720],pKi,"[7]; read-out: CB1 Ki (± SEM), displacement of [3H]CP55,940",6.04
same,pKi,"[8]; read-out: CB2 Ki (± SEM), displacement of [3H]CP55,940",6.10
same,decrease in feeding compared to vehicle,food intake in mice [6]; 100 mg/kg i.p.,24%
same,dose that significantly decreased feeding,food intake in mice [6]; i.p.,100 mg/kg
"CCS(=O)(=O)NCCCC#CCc1cc(O)c2c(c1)OC(C)(C)[C@@H]1CC=C(C)C[C@@H]21 [Compound O-1991, N-{6-[(6aR,10aR)-1-hydroxy-6,6,9-trimethyl-6a,7,10,10a-tetrahydro-6H-benzo[c]chromen-3-yl]hex-4-yn-1-yl}ethane-sulfonamide]",profile in test battery,[1],exhibit agonist-like in vivo effects
same,SA ED50 (95% confidence limits),[2]; ref Wiley et al. (2011),2 (1–3) mg/kg
same,%MPE tail flick ED50 (95% confidence limits),[3]; ref Wiley et al. (2011),0.9 (0.6–1.4) mg/kg
same,pKi,[4]; ref Wiley et al. (2011),8.85
same,pKi,[5]; [18],7.52
same,RT ED50 (95% confidence limits),[11]; ref Wiley et al. (2011),0.8 (0.4–1.6) mg/kg
same,decrease in feeding compared to vehicle,food intake in mice [6]; 56 mg/kg i.p.,79%
same,dose that significantly decreased feeding,food intake in mice [6]; i.p.,56 mg/kg
"CC1=CCC2C(C1)c1c(O)cc(CC#CCCCNS(C)(=O)=O)cc1OC2(C)C (centres unmarked) [Compound O-2050, 3-(6′-methane-sulfamidohex-2-yne)-Δ^8-tetrahydrocannabinol]",profile in test battery,[1],did not affect responses in the in vivo test battery
same,"SA, % inhibition of activity of vehicle control group (maximum effect)","[2]; 30 mg/kg i.v., ref Wiley et al. (2011)",69% (30)
same,%MPE tail flick (maximum effect),[3]; ref Wiley et al. (2011),inactive (30)
same,pKi,[4]; ref Wiley et al. (2011),9.70
same,effect on food intake,"food intake in mice [12]; same procedure, 2011",decrease food intake
same,pKi,[5]; read-out: CB1 Ki (± SEM),8.60
same,RT (maximum effect),[11]; ref Wiley et al. (2011),inactive (30)
"CCS(=O)(=O)NCCCCC(C)(C)c1cc(O)c2c(c1)OC(C)(C)[C@@H]1CC=C(C)C[C@@H]21 [Compound O-2113, N-{5-[(6aR,10aR)-1-hydroxy-6,6,9-tri-methyl-6a,7,10,10a-tetrahydro-6H-benzo[c]chromen-3-yl]-5-methylhexyl}ethanesulfonamide]",profile in test battery,[1],exhibit agonist-like in vivo effects
same,SA ED50 (95% confidence limits),[2]; ref Wiley et al. (2011),0.4 (0.1–1.8) mg/kg
same,%MPE tail flick ED50 (95% confidence limits),[3]; ref Wiley et al. (2011),0.3 (0.1–1) mg/kg
same,pKi,[4]; ref Wiley et al. (2011),10.10
same,pKi,[5]; [18],8.77
same,RT ED50 (95% confidence limits),[11]; ref Wiley et al. (2011),1.4 (0.3–4.6) mg/kg
same,decrease in feeding compared to vehicle,food intake in mice [6]; 30 mg/kg i.p.,97%
same,dose that significantly decreased feeding,food intake in mice [6]; i.p.,30 mg/kg
"Cc1c(C(=O)NN2CCCCC2)nn(-c2ccc(Cl)cc2Cl)c1-c1ccc(CCCCCN=[N+]=[N-])cc1 [Compound O-3257, 5-(4-(5-azidopentyl)phenyl)-1-(2,4-dichlorophenyl)-4-methyl-N-(piperidin-1-yl)-1H-pyrazole-3-carboxamide, reference compound]",dose (as low as) that suppressed eating,food intake in mice [12],1 mg/kg
same,pKi,[5]; [19],8.66
"Cc1c(C(=O)NN2CCCCC2)nn(-c2ccc(Cl)cc2Cl)c1-c1ccc(CCCCC[N+](=O)[O-])cc1 [Compound O-3259, 1-(2,4-dichlor-ophenyl)-4-methyl-5-(4-(5-nitropentyl)phenyl)–N-(piperidin-1-yl)-1H-pyrazole-3-carboxamide, reference compound]",dose (as low as) that suppressed eating,food intake in mice [12],1 mg/kg
same,pKi,[5]; [19],8.92
"Cc1c(C(=O)NN2CCCCC2)nn(-c2ccc(Cl)cc2Cl)c1-c1ccc(Cl)cc1 [Rimonabant, reference compound]","SA, % inhibition of activity of vehicle control group (maximum effect)",[2]; [15],stim (10)
same,"%MPE, maximum possible antinociceptive effect in tail flick (maximum effect)",[3]; ref Wiley et al. (2012),inactive (10)
same,"RT, change in rectal temperature compared to pre-drug (maximum effect)",[11]; [16],inactive (10)
same,decrease in feeding compared to vehicle,food intake in mice [6]; 1 mg/kg i.p.,47%
same,decrease in feeding compared to vehicle,food intake in mice [6]; 10 mg/kg i.p.,41%
Hemopressin [reference compound],"displacement of [3H]CP55,940 from CB1 receptors",[7]; [20],failed to displace
same,"displacement of [3H]CP55,940 from CB2 receptors",[8]; [20],failed to displace
same,effect on food intake,food intake in mice [6]; doses up to 3 mg/kg i.p.,did not affect food intake; also recorded: did not affect feeding
N-allyl carboxamide analog [Compound O-4373],SA ED50 (95% confidence limits),[2]; ref Wiley et al. (2012),2.3 (1.0–5.2) mg/kg
same,RI ED50 (95% confidence limits),"ring immobility in mice; i.v., ref Wiley et al. (2012)",4.2 (2.5–7.0) mg/kg
same,pKi,[4]; ref Wiley et al. (2012),5.77
same,pKi,[5]; [14],6.83
same,RT ED50 (95% confidence limits),[11]; ref Wiley et al. (2012),2.9 (2.1–5.0) mg/kg
same,decrease in feeding compared to vehicle,food intake in mice [6]; 30 mg/kg i.p.,73%
